The values below come from ChEMBL document CHEMBL4613246, “Antimycobacterial Rufomycin Analogues from Streptomyces atratus Strain MJM3502” (J Nat Prod, 2020).

Usually MBC stands for the lowest tested concentration that kills the bacteria rather than only halting them.

The test system of assay [1] is Mycobacterium tuberculosis. Put plainly: Bactericidal activity against Mycobacterium tuberculosis H37Rv harboring LuxAB gene assessed as reduction in microbial growth by measuring reduction in relative luminescence units after 7 days by luminometric method. Conditions: 168 h. Type of assay: functional. The procedure, abridged:
(§1)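 Viability was read from an H37Rv luminescent reporter strain carrying plasmid pMV306hsp+LuxAB+G13+CDE. It was incubated with compound for two weeks, with luminescence read on days 7 and 14.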

Assay [2] relates to Mycobacterium tuberculosis. Put plainly: Bactericidal activity against Mycobacterium tuberculosis H37Rv harboring LuxAB gene assessed as reduction in microbial growth by measuring reduction in relative luminescence units after 14 days by luminometric method. Type of assay: functional. Conditions: 336 h. The procedure, abridged:
as §1

Each structure is given as a SMILES string. Starred links: 1 amine or outer side, 2 acyl side, 3 side chain; linkers in the order of their positions; H or OH if unused. Non-standard residues stand in square brackets, D forms with d. Residues, ends and D or L forms follow the SMILES beside them. Trp(1-CMe2(2S-oxiranyl)) = CC(C)([C@H]1CO1)n1cc(C[C@H](N)C(=O)O)c2ccccc21; Trp(1-(1,1-Me2-allyl)) = C=CC(C)(C)n1cc(C[C@H](N)C(=O)O)c2ccccc21; X3 = CC(C)([C@H](O)CCl)n1cc(C[C@H](N[*:1])C(=O)[*:2])c2ccccc21; Tyr(3-NO2) = N[C@@H](Cc1ccc(O)c([N+](=O)[O-])c1)C(=O)O; X1 = COC(OC)C(C)C[C@@H](C(=O)[*:2])N(C)[*:1]; X2 = C[C@H](CO)C[C@@H](C(=O)[*:2])N(C)[*:1]; Gly(E-crotyl) = C/C=C/C[C@H](N)C(=O)O; NMeL = CN[C@@H](CC(C)C)C(=O)O

Take `C/C=C/C[C@@H]1NC(=O)[C@H](CC(C)C)N2C(=O)[C@H](CC(C)[C@H]2O)N(C)C(=O)[C@H](C)NC(=O)[C@H](Cc2ccc(O)c([N+](=O)[O-])c2)NC(=O)[C@H](CC(C)C)N(C)C(=O)[C@H](Cc2cn(C(C)(C)[C@H]3CO3)c3ccccc23)NC1=O` (some centres undefined): the MBC in assay [1] is over 10 µM; in assay [2], 0.88 µM.

`NNC(=O)c1ccncc1` [ISONIAZID]: the MBC in assay [1] is 0.99 µM; in assay [2], 4 µM.

On to `C/C=C/C[C@@H]1NC(=O)[C@H](CC(C)C)N2C(=O)[C@H](C[C@@H](C)[C@H]2O)N(C)C(=O)[C@H](C)NC(=O)[C@H](Cc2ccc(O)c([N+](=O)[O-])c2)NC(=O)[C@H](CC(C)C)N(C)C(=O)[C@H](Cc2cn(C(C)(C)[C@H](O)CO)c3ccccc23)NC1=O`, for which the MBC in assay [1] was over 10 µM; in assay [2], 0.58 µM.

Consider `C/C=C/C[C@@H]1NC(=O)[C@H](CC(C)C)NC(=O)[C@H](CC(C)C(OC)OC)N(C)C(=O)[C@H](C)NC(=O)[C@H](Cc2ccc(O)c([N+](=O)[O-])c2)NC(=O)[C@H](CC(C)C)N(C)C(=O)[C@H](Cc2cn(C(C)(C)[C@H]3CO3)c3ccccc23)NC1=O` (stereo partly drawn) (cyclo(A[X1]L[Gly(E-crotyl)][Trp(1-CMe2(2S-oxiranyl))][NMeL][Tyr(3-NO2)])), for which the MBC in assay [1] is over 10 µM; in assay [2], 1.1 µM.

For `C/C=C/C[C@@H]1NC(=O)[C@H](CC(C)C)NC(=O)[C@H](CC(C)C)N(C)C(=O)[C@H](C)NC(=O)[C@H](Cc2ccc(O)c([N+](=O)[O-])c2)NC(=O)[C@H](CC(C)C)N(C)C(=O)[C@H](Cc2cn(C(C)(C)[C@H]3CO3)c3ccccc23)NC1=O` (cyclo(A[NMeL]L[Gly(E-crotyl)][Trp(1-CMe2(2S-oxiranyl))][NMeL][Tyr(3-NO2)])), the MBC in assay [1] was over 10 µM; in assay [2], 1 µM.

Turning to `CO[C@H]1/C=C/O[C@@]2(C)Oc3c(C)c(O)c4c(O)c(c(/C=N/N5CCN(C)CC5)c(O)c4c3C2=O)NC(=O)/C(C)=C\C=C\[C@H](C)[C@H](O)[C@@H](C)[C@@H](O)[C@@H](C)[C@H](OC(C)=O)[C@@H]1C` [RIFAMPIN], the MBC is 0.24 µM in assay [1] and 0.12 µM in assay [2].

`C/C=C/C[C@@H]1NC(=O)[C@H](CC(C)C)N2C(=O)[C@H](C[C@](C)(O)[C@H]2O)N(C)C(=O)[C@H](C)NC(=O)[C@H](Cc2ccc(O)c([N+](=O)[O-])c2)NC(=O)[C@H](CC(C)C)N(C)C(=O)[C@H](Cc2cn(C(C)(C)[C@H]3CO3)c3ccccc23)NC1=O`: the MBC in assay [1] was over 10 µM; in assay [2] it was 4.6 µM.

`C=CC(C)(C)n1cc(C[C@@H]2NC(=O)[C@H](C/C=C/C)NC(=O)[C@H](CC(C)C)NC(=O)[C@H](CC(C)C)N(C)C(=O)[C@H](C)NC(=O)[C@H](Cc3ccc(O)c([N+](=O)[O-])c3)NC(=O)[C@H](CC(C)C)N(C)C2=O)c2ccccc21` (cyclo(A[NMeL]L[Gly(E-crotyl)][Trp(1-(1,1-Me2-allyl))][NMeL][Tyr(3-NO2)])): the MBC was over 10 µM in assay [1] and 4.5 µM in assay [2].

Regarding `C=CC(C)(C)n1cc(C[C@@H]2NC(=O)[C@H](C/C=C/C)NC(=O)[C@H](CC(C)C)NC(=O)[C@H](CC(C)C)N(C)C(=O)[C@H](C)NC(=O)[C@H](Cc3ccc(O)cc3)NC(=O)[C@H](CC(C)C)N(C)C2=O)c2ccccc21` (HELM PEPTIDE1{A.[meL].L.[C/C=C/C[C@H](N[*:1])C(=O)[*:2]].[C=CC(C)(C)n1cc(C[C@H](N[*:1])C(=O)[*:2])c2ccccc21].[meL].Y}$PEPTIDE1,PEPTIDE1,1:R1-7:R2$$$V2.0), the MBC in assay [1] is over 10 µM; in assay [2], 5.2 µM.

For `C/C=C/C[C@@H]1NC(=O)[C@H](CC(C)C)NC(=O)[C@H](CC(C)C)N(C)C(=O)[C@H](C)NC(=O)[C@H](Cc2ccc(O)c([N+](=O)[O-])c2)NC(=O)[C@H](CC(C)C)N(C)C(=O)[C@H](Cc2cn(C(C)(C)[C@H](O)CCl)c3ccccc23)NC1=O` (cyclo(A[NMeL]L[Gly(E-crotyl)][X3][NMeL][Tyr(3-NO2)])), the minimal bactericidal concentration (MBC) in assay [1] was over 10 µM; in assay [2], 3.1 µM.

Consider `C=CC(C)(C)n1cc(C[C@@H]2NC(=O)[C@H](C/C=C/C)NC(=O)[C@H](CC(C)C)NC(=O)[C@H](C[C@H](C)CO)N(C)C(=O)[C@H](C)NC(=O)[C@H](Cc3ccc(O)c([N+](=O)[O-])c3)NC(=O)[C@H](CC(C)C)N(C)C2=O)c2ccccc21` (cyclo(A[X2]L[Gly(E-crotyl)][Trp(1-(1,1-Me2-allyl))][NMeL][Tyr(3-NO2)])), for which the MBC in assay [1] was over 10 µM; in assay [2], 9.6 µM.

As to `C/C=C/C[C@@H]1NC(=O)[C@H](CC(C)C)NC(=O)[C@H](CC(C)C)N(C)C(=O)[C@H](C)NC(=O)[C@H](Cc2ccc(O)c([N+](=O)[O-])c2)NC(=O)[C@H](CC(C)C)NC(=O)[C@H](Cc2cn(C(C)(C)[C@H]3CO3)c3ccccc23)NC1=O` (cyclo(A[NMeL]L[Gly(E-crotyl)][Trp(1-CMe2(2S-oxiranyl))]L[Tyr(3-NO2)])), the figures for the MBC in assay [1] and in assay [2] were over 10 µM and 2.2 µM, respectively.
